Experimental data reported in ChEMBL document CHEMBL1255425, “Mutant APH(2'')-IIa enzymes with increased activity against amikacin and isepamicin” (2010).
Values after ≈ are worked out from the molar mass of the structure shown.

What was measured:
[1] = Activity of Aminoglycoside […] 2a using ATP/GTP as second substrate by spectrophotometric assay
Outline: (§1)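 Enzymes were expressed in E. coli BL21(DE3) and affinity-purified: gentamicin column for wild type and N196D/D268N, kanamycin column for R92H/D268N. Activity was read by continuous PK/LDH-coupled NADH assay in 100 mM HEPES pH 7.5, 10 mM MgCl2, 20 mM KCl, 2 mM PEP, 140 μM NADH, with 5 to 10 nM enzyme. ATP/GTP was varied with kanamycin A fixed at 10 μM. Values came from nonlinear Michaelis-Menten fits.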

[2] = Activity of Aminoglycoside […] 2a N196D/D268N mutant using ATP/GTP as second substrate by spectrophotometric assay; outline: as §1
[3] = Activity of Aminoglycoside […] 2a R92H/D268N mutant using ATP/GTP as second substrate by spectrophotometric assay; outline: as §1
[4] = Ratio of Kcat to Km for Aminoglycoside […] 2a using ATP/GTP as second substrate by spectrophotometric assay; outline: as §1
[5] = Ratio of Kcat to Km for Aminoglycoside […] 2a N196D/D268N mutant using ATP/GTP as second substrate by spectrophotometric assay; outline: as §1
[6] = Ratio of Kcat to Km for Aminoglycoside […] 2a R92H/D268N mutant using ATP/GTP as second substrate by spectrophotometric assay; outline: as §1
Escherichia coli [7] = assay: Antibacterial activity against Escherichia coli JM83 producing aminoglycoside 2''-2a phosphotransferase by broth microdilution method; type: functional
Outline: (§2)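 MICs by CLSI broth microdilution in Mueller-Hinton II broth; inoculum 5 × 10^5 CFU/ml; plates read after 20 h at 35°C. Host E. coli JM83 carrying pHF022 (empty or with cloned wild-type or mutant aph(2″)-IIa gene between NdeI and HindIII). Values are averages of at least three independent experiments.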

Escherichia coli [8] = assay: Antibacterial activity against Escherichia coli JM83 harboring pHF022 containing aminoglycoside 2''-2a phosphotransferase N196D/D268N mutant by broth microdilution method; type: functional; outline: as §2
Escherichia coli [9] = assay: Antibacterial activity against Escherichia coli JM83 harboring pHF022 containing aminoglycoside 2''-2a phosphotransferase R92H/D268N mutant by broth microdilution method; type: functional; outline: as §2
Escherichia coli [10] = assay: Antibacterial activity against Escherichia coli JM83 harboring pHF022 containing aminoglycoside 2''-2a phosphotransferase R92H mutant by broth microdilution method; type: functional; outline: as §2
Escherichia coli [11] = assay: Antibacterial activity against Escherichia coli JM83 harboring pHF022 containing aminoglycoside 2''-2a N196D mutant by broth microdilution method; type: functional; outline: as §2
Escherichia coli [12] = assay: Antibacterial activity against Escherichia coli JM83 harboring pHF022 containing aminoglycoside 2''-2a D268N mutant by broth microdilution method; type: functional; outline: as §2
Escherichia coli [13] = assay: Antibacterial activity against Escherichia coli JM83 harboring empty pHF022 vector by broth microdilution method; type: functional; outline: as §2

Compound	Km [1] [µM]	kcat [1] [s⁻¹]	Km [2] [µM]	kcat [2] [s⁻¹]	Km [3] [µM]	kcat [3] [s⁻¹]	kcat/Km [4]	kcat/Km [5]	kcat/Km [6]	MIC (Escherichia coli [7]) [µg/mL]	MIC (Escherichia coli [8]) [µg/mL]	MIC (Escherichia coli [9]) [µg/mL]	MIC (Escherichia coli [10]) [µg/mL]	MIC (Escherichia coli [11]) [µg/mL]	MIC (Escherichia coli [12]) [µg/mL]	MIC (Escherichia coli [13]) [µg/mL]
Nc1ncnc2c1ncn2[C@@H]1O[C@H](COP(=O)(O)OP(=O)(O)OP(=O)(O)O)[C@@H](O)[C@H]1O	16.3	43.3	5.6	12.1	29.5	21.4	2.7 ×10⁶ /M/s	2.2 ×10⁶ /M/s	7.2 ×10⁵ /M/s	–	–	–	–	–	–	–
Nc1nc(=O)c2ncn([C@@H]3O[C@H](COP(=O)(O)OP(=O)(O)OP(=O)(O)O)[C@@H](O)C3O)c2[nH]1 (single isomer, unassigned)	70	9.4	16.2	10.6	28.2	8.9	1.3 ×10⁵ /M/s	6.5 ×10⁵ /M/s	3.2 ×10⁵ /M/s	–	–	–	–	–	–	–
CN[C@@H]1[C@@H](O)[C@@H](O[C@@H]2[C@@H](O)[C@H](O[C@H]3O[C@H](C(C)O)[C@@H](O)[C@H](O)[C@H]3N)[C@@H](N)C[C@H]2N)OC[C@]1(C)O (single isomer, unassigned) [GENETICIN]	–	–	–	–	–	–	–	–	–	512 (≈ 1030 µM)	512 (≈ 1030 µM)	512 (≈ 1030 µM)	512 (≈ 1030 µM)	512 (≈ 1030 µM)	512 (≈ 1030 µM)	2 (≈ 4.03 µM)
NCC[C@H](O)C(=O)N[C@@H]1C[C@H](N)[C@@H](O[C@H]2O[C@H](CN)[C@@H](O)[C@H](O)[C@H]2O)[C@H](O)[C@H]1O[C@H]1O[C@H](CO)[C@@H](O)[C@H](N)[C@H]1O [AMIKACIN]	62.9	8.3	13.5	13.8	23.7	22.3	1.3 ×10⁵ /M/s	1 ×10⁶ /M/s	9.4 ×10⁵ /M/s	2 (≈ 3.42 µM)	16 (≈ 27.3 µM)	16 (≈ 27.3 µM)	2 (≈ 3.42 µM)	2 (≈ 3.42 µM)	2 (≈ 3.42 µM)	2 (≈ 3.42 µM)
NC[C@H]1O[C@H](O[C@H]2[C@H](O)[C@@H](O[C@H]3O[C@H](CO)[C@@H](O)[C@H](N)[C@H]3O)[C@H](N)C[C@@H]2N)[C@H](N)[C@@H](O)[C@@H]1O [BEKANAMYCIN]	–	–	–	–	–	–	–	–	–	64 (≈ 132 µM)	64 (≈ 132 µM)	64 (≈ 132 µM)	64 (≈ 132 µM)	64 (≈ 132 µM)	64 (≈ 132 µM)	1 (≈ 2.07 µM)
NC[C@@H]1CC[C@@H](N)[C@@H](O[C@H]2[C@H](O)[C@@H](O[C@H]3O[C@H](CO)[C@@H](O)[C@H](N)[C@H]3O)[C@H](N)C[C@@H]2N)O1 [DIBEKACIN]	1.2	17.1	< 1	16.9	1.2	27.5	1.4 ×10⁷ /M/s	> 1.7 ×10⁷ /M/s	2.3 ×10⁷ /M/s	64 (≈ 142 µM)	64 (≈ 142 µM)	64 (≈ 142 µM)	64 (≈ 142 µM)	64 (≈ 142 µM)	32 (≈ 70.9 µM)	0.5 (≈ 1.11 µM)
CN[C@@H]1[C@@H](O)[C@@H](O[C@@H]2[C@@H](O)[C@H](O[C@H]3O[C@H](CN)[C@@H](O)[C@H](O)[C@H]3O)[C@@H](N)C[C@H]2NC(=O)[C@@H](O)CN)OC[C@]1(C)O [ISEPAMICIN]	13.5	5.7	2	4.1	1.2	2.8	4.4 ×10⁵ /M/s	2 ×10⁶ /M/s	2.3 ×10⁶ /M/s	2 (≈ 3.51 µM)	16 (≈ 28.1 µM)	16 (≈ 28.1 µM)	4 (≈ 7.02 µM)	2 (≈ 3.51 µM)	2 (≈ 3.51 µM)	2 (≈ 3.51 µM)
NC[C@@H]1O[C@@H](O[C@H]2[C@H](O)[C@@H](O[C@H]3O[C@H](CO)[C@@H](O)[C@H](N)[C@H]3O)[C@H](N)C[C@@H]2N)[C@@H](O)[C@H](O)[C@H]1O [KANAMYCIN A]	2.1	45.1	< 1	13.8	< 1	20.5	2.2 ×10⁷ /M/s	> 1.4 ×10⁷ /M/s	> 2 ×10⁷ /M/s	256 (≈ 528 µM)	256 (≈ 528 µM)	256 (≈ 528 µM)	256 (≈ 528 µM)	256 (≈ 528 µM)	256 (≈ 528 µM)	2 (≈ 4.13 µM)
CCN[C@@H]1C[C@H](N)[C@@H](O[C@H]2OC(CN)=CC[C@H]2N)[C@H](O)[C@H]1O[C@H]1OC[C@](C)(O)[C@H](NC)[C@H]1O [NETILMICIN]	–	–	–	–	–	–	–	–	–	8 (≈ 16.8 µM)	8 (≈ 16.8 µM)	8 (≈ 16.8 µM)	16 (≈ 33.6 µM)	8 (≈ 16.8 µM)	4 (≈ 8.41 µM)	0.25 (≈ 0.526 µM)
CN[C@@H]1[C@@H](O)[C@@H](O[C@@H]2[C@@H](O)[C@H](O[C@H]3OC(CN)=CC[C@H]3N)[C@@H](N)C[C@H]2N)OC[C@]1(C)O [SISOMICIN]	–	–	–	–	–	–	–	–	–	8 (≈ 17.9 µM)	4 (≈ 8.94 µM)	8 (≈ 17.9 µM)	8 (≈ 17.9 µM)	8 (≈ 17.9 µM)	4 (≈ 8.94 µM)	0.25 (≈ 0.559 µM)
NC[C@H]1O[C@H](O[C@H]2[C@H](O)[C@@H](O[C@H]3O[C@H](CO)[C@@H](O)[C@H](N)[C@H]3O)[C@H](N)C[C@@H]2N)[C@H](N)C[C@@H]1O [TOBRAMYCIN]	1.5	26.1	< 1	16.6	< 1	26.7	1.7 ×10⁷ /M/s	> 1.7 ×10⁷ /M/s	> 2.7 ×10⁷ /M/s	64 (≈ 137 µM)	64 (≈ 137 µM)	64 (≈ 137 µM)	64 (≈ 137 µM)	64 (≈ 137 µM)	32 (≈ 68.4 µM)	1 (≈ 2.14 µM)
GENTAMICIN	–	–	–	–	–	–	–	–	–	16	16	16	16	16	16	0.25
